Laboratory results: ChEMBL document CHEMBL3616416, “Imidazolidine-4-one derivatives in the search for novel chemosensitizers of Staphylococcus aureus MRSA: synthesis, biological evaluation and molecular modeling studies” (Eur J Med Chem, 2015)
≈ marks a conversion by molar mass, not a printed value. Calls of active or inactive are those of the source. The calls are words filed in the database; no cut-off is given here.

Key:
[1] = test system: Staphylococcus aureus; experiment: Resistance index, ratio of MIC for methicillin-resistant Staphylococcus aureus HEMSA to MIC for Staphylococcus aureus ATCC 25923; format: functional
[2] = molecular target: T1, Methicillin resistance mecR1 protein (Staphylococcus aureus) (UniProt P0A0B1); experiment: Inhibition of MecR1 in methicillin-resistant Staphylococcus aureus HEMSA assessed as reduction in oxacillin A MIC at 0.125 mM incubated for 20 hrs by serial dilution broth microplate method
T1 sequence (whole entry): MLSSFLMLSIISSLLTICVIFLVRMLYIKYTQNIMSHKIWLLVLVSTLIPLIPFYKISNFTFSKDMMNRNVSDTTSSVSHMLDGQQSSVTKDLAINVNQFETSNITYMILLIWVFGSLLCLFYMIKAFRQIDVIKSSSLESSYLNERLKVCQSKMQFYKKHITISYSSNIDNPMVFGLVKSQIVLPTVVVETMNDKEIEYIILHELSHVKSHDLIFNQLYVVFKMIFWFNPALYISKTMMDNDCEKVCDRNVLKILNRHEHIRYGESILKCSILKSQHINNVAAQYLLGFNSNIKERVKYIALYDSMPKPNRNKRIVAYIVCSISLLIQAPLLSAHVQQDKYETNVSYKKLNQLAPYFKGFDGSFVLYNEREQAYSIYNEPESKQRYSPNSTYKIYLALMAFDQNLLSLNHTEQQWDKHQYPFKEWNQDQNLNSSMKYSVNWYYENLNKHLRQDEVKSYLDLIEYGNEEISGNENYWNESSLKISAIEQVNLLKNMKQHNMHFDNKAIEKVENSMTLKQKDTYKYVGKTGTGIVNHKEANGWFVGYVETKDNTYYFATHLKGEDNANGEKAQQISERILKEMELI
Summary of the method: (§1)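 Chemosensitization in MRSA HEMSA 5 measured by CLSI broth microdilution in Mueller-Hinton broth. Serial two-fold dilutions of antibiotic (oxacillin, cloxacillin, ampicillin/sulbactam 2:1, ciprofloxacin or neomycin) combined with compound at fixed concentration not exceeding ¼ of its own MIC. Inoculum OD 0.5 diluted 1:100. Read after 20 h at 37 °C. Result given as fold reduction of antibiotic MIC.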

[3] = Toxicity against HEK293 cells assessed as cell viability at 0.125 mM incubated for 48 hrs by EZ4U colorimetric assay; format: cell-based; settings: human, read-out: Activity
Summary of the method: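 HEK-293 cells in DMEM with 10% FBS, penicillin/streptomycin, 37 °C, 5% CO2; seeded 1.5×10^4 cells/well, 24 h to 60% confluence; compound 0.01–250 µM for 48 h; EZ4U tetrazolium reagent 5 h, absorbance at 492 nm; doxorubicin positive control (0.005–100 µM); four repetitions.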

[4] = test system: Staphylococcus aureus; experiment: Potentiation of ciprofloxacin -induced antibacterial activity against Staphylococcus aureus ATCC 25923 assessed as reduction in […] MIC incubated for 20 hrs by serial dilution broth microplate method; format: functional, organism-based
[5] = test system: Staphylococcus aureus; experiment: Potentiation of oxacillin-induced antibacterial activity against Staphylococcus aureus ATCC 25923 assessed as reduction in oxacillin MIC at 0.125 mM incubated for 20 hrs by serial dilution broth microplate method; format: functional
[6] = molecular target: T1, Methicillin resistance mecR1 protein (Staphylococcus aureus); experiment: Inhibition of MecR1 in methicillin-resistant Staphylococcus aureus HEMSA assessed as reduction in neomycin MIC at 0.125 mM incubated for 20 hrs by serial dilution broth microplate method
[7] = test system: Staphylococcus aureus; experiment: Potentiation of neomycin-induced antibacterial activity against Staphylococcus aureus ATCC 25923 assessed as reduction in […] MIC incubated for 20 hrs by serial dilution broth microplate method; format: functional, organism-based
[8] = test system: Staphylococcus aureus; experiment: Antimicrobial activity against Staphylococcus aureus ATCC 25923 incubated for 20 hrs by serial dilution broth microplate method; format: functional; settings: ATCC 25923, 20 h
Summary of the method: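 Broth dilution per CLSI in Mueller-Hinton broth, serial two-fold dilutions; compounds alone against reference strain, inoculum from suspension at OD 0.5 diluted 1:100; read after 20 h at 37 °C. MIC taken as lowest concentration inhibiting growth.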

[9] = test system: Staphylococcus aureus; experiment: Antimicrobial activity against methicillin-resistant Staphylococcus aureus HEMSA incubated for 20 hrs by serial dilution broth microplate method; format: functional
Summary of the method: (§2)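 Broth microdilution MIC per CLSI in Mueller-Hinton broth against clinical isolate MRSA HEMSA 5. Bacterial suspension adjusted to OD 0.5, diluted 1:100 and added to serial two-fold dilutions of test agent. Ampicillin/sulbactam used at 2:1 ratio. Growth read after 20 h at 37 °C.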

[10] = molecular target: T1, Methicillin resistance mecR1 protein (Staphylococcus aureus); experiment: Inhibition of MecR1 in methicillin-resistant Staphylococcus aureus HEMSA assessed as reduction in ciprofloxacin MIC at 0.125 mM incubated for 20 hrs by serial dilution broth microplate method; summary of the method: as §1
[11] = test system: Staphylococcus aureus; experiment: Potentiation of […] antibacterial activity against Staphylococcus aureus ATCC 25923 assessed as reduction in ampicillin and sulbactam MIC MIC incubated for 20 hrs by serial dilution broth microplate method; format: functional, organism-based
[12] = molecular target: T1, Methicillin resistance mecR1 protein (Staphylococcus aureus); experiment: Inhibition of MecR1 in methicillin-resistant Staphylococcus aureus HEMSA assessed as reduction in ampicillin and sulbactam MIC at 0.125 mM incubated for 20 hrs by serial dilution broth microplate method; summary of the method: as §1
[13] = molecular target: T1, Methicillin resistance mecR1 protein (Staphylococcus aureus); experiment: Inhibition of MecR1 in methicillin-resistant Staphylococcus aureus HEMSA assessed as reduction in cloxacillin MIC at 0.125 mM incubated for 20 hrs by serial dilution broth microplate method; summary of the method: as §1
[14] = test system: Staphylococcus aureus; experiment: Potentiation of […] antibacterial activity against Staphylococcus aureus ATCC 25923 assessed as reduction in cloxacillin MIC incubated for 20 hrs by serial dilution broth microplate method; format: functional, organism-based
[15] = test system: Staphylococcus aureus; experiment: Antimicrobial activity against methicillin-resistant Staphylococcus aureus HEMSA incubated for 20 hrs in presence of sulbactam by serial dilution broth microplate method; format: functional; summary of the method: as §2
[16] = test system: Staphylococcus aureus; experiment: Antimicrobial activity against Staphylococcus aureus ATCC 25923 incubated for 20 hrs in presence of sulbactam by serial dilution broth microplate method; format: functional; settings: ATCC 25923, 20 h
[17] = molecular target: T1, Methicillin resistance mecR1 protein (Staphylococcus aureus); experiment: Inhibition of MecR1 in methicillin-resistant Staphylococcus aureus HEMSA assessed as reduction in cloxacillin MIC at 0.0078 mM incubated for 20 hrs by serial dilution broth microplate method; summary of the method: as §1
[18] = molecular target: T1, Methicillin resistance mecR1 protein (Staphylococcus aureus); experiment: Inhibition of MecR1 in methicillin-resistant Staphylococcus aureus HEMSA assessed as reduction in ampicillin and sulbactam MIC at 0.0078 mM incubated for 20 hrs by serial dilution broth microplate method; summary of the method: as §1
[19] = molecular target: T1, Methicillin resistance mecR1 protein (Staphylococcus aureus); experiment: Inhibition of MecR1 in methicillin-resistant Staphylococcus aureus HEMSA assessed as reduction in neomycin MIC at 0.0078 mM incubated for 20 hrs by serial dilution broth microplate method; summary of the method: as §1
[20] = molecular target: T1, Methicillin resistance mecR1 protein (Staphylococcus aureus); experiment: Inhibition of MecR1 in methicillin-resistant Staphylococcus aureus HEMSA assessed as reduction in ciprofloxacin MIC at 0.0078 mM incubated for 20 hrs by serial dilution broth microplate method; summary of the method: as §1
[21] = test system: Staphylococcus aureus; experiment: Potentiation of oxacillin-induced antibacterial activity against Staphylococcus aureus ATCC 25923 assessed as reduction in oxacillin MIC at 0.0039 mM incubated for 20 hrs by serial dilution broth microplate method; format: functional
[22] = molecular target: T1, Methicillin resistance mecR1 protein (Staphylococcus aureus); experiment: Inhibition of MecR1 in methicillin-resistant Staphylococcus aureus HEMSA assessed as reduction in oxacillin A MIC at 0.0078 mM incubated for 20 hrs by serial dilution broth microplate method; summary of the method: as §1

Row | SMILES | Ratio [1] | Activity [4] | Activity [7] | MIC [8] [µM] | MIC [9] [µM] | Activity [11] | Activity [14] | further results
1 | O=C1NC(N2CCNCC2)=N/C1=C\c1c2ccccc2cc2ccccc12 | 1 | inactive | inactive | 500 (≈ 178 µg/mL) | 500 (≈ 178 µg/mL) | inactive | inactive | fold change (FC) [2]: 64; viability at 48 h, 125 µM [3]: 91%; fold change (FC) [5]: 2; inhibition [6]: inactive; inhibition [10]: inactive; inhibition [12]: inactive; fold change (FC) [13]: 8
2 | CC1(C)S[C@@H]2[C@H](NC(=O)[C@H](N)c3ccccc3)C(=O)N2[C@H]1C(=O)O [AMPICILLIN] | 370 |  |  |  |  |  |  | MIC [15]: 200 µM; MIC [16]: 0.54 µM
3 | O=C1NC(N2CCNCC2)=N/C1=C\c1ccc2c(c1)Cc1ccccc1-2 | 2 | inactive | inactive | 15.6 (≈ 5.37 µg/mL) | 31.3 (≈ 10.8 µg/mL) | inactive | inactive | fold change (FC) [17]: 8; inhibition [18]: inactive; inhibition [19]: inactive; inhibition [20]: inactive; fold change (FC) [21]: 2; inhibition [22]: inactive
